TNAP act hiacc – activators of human TNAP at high phosphate acceptor concentration; 200,000 tested, under 10 active; activation factor at 20 µM; P05186; AID 1136; purified TNAP, CDP-star luminescence, 1 M DEA, 30 min; stronger effect = higher value; 0 = EDTA background, 1 = DMSO-only activity;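 active = activation factor at least 2 at 20 µM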
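Assay system: human TNAP; Input: enzyme diluted 1/800 final; Reagent: CDP-star luminogenic substrate at 100 µM final; Timing: 30 min, room temperature; Signal: luminescence; Evaluation: TNAP activation factor scaled between EDTA and DMSO control wells.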
ABCB6 inh 2 – human ABCB6 transporter inhibition | Q9NP58 | K562-ABCB6 porphyrin accumulation, flow cytometry, 1 h; stronger effect = lower value | fluorescence ratio to DMSO, % at 10 µM | actives 0.19% (n = 360,000);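 active = fluorescence ratio to DMSO below 75%, the collection mean minus 3 SD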;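 note: signal is porphyrin accumulated inside mitochondria; 100% equals median channel fluorescence of DMSO control wells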
Target sequence (Q9NP58 whole entry, looked up): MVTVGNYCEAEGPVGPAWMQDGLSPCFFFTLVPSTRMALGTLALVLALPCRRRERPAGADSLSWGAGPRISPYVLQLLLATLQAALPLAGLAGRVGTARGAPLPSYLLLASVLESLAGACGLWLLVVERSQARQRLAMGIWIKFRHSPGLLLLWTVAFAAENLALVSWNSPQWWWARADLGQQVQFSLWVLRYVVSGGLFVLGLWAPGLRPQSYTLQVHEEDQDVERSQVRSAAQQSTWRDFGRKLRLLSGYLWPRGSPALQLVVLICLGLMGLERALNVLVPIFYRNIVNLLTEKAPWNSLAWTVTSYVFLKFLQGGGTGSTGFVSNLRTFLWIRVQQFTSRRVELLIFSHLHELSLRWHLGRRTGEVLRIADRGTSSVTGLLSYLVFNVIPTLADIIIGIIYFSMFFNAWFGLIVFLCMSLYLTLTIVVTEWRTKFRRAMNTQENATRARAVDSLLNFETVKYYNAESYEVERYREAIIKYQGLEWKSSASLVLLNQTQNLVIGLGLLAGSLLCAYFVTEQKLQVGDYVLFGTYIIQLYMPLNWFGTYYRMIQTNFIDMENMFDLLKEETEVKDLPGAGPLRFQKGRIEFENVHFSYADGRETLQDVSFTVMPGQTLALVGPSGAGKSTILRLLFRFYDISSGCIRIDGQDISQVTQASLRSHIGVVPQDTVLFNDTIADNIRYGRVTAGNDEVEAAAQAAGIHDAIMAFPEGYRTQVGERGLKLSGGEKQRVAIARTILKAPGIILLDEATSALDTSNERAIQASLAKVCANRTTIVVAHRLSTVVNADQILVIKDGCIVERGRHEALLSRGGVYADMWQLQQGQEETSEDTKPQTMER
CHT PAM – allosteric activators of human choline transporter CHT. Q9GZV3. CHT-expressing cells, membrane potential dye, choline EC20; stronger effect = higher value; LV-AA mutant CHT in HEK293 cells. B-score at 10 µM. actives 0.49% (n = 310,000). AID 488977;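 active = initial fluorescence not abnormally high and integrated response B-score, plate-corrected, over 3 SD above library mean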
TNAP inh no acc – blocks human TNAP activity with no phosphate acceptor present. P05186. purified TNAP, CDP-star luminescence, 30 min. inhibition, % at 20 µM. actives 0.26% (n = 200,000). AID 1012;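 active = tissue-nonspecific alkaline phosphatase inhibition above about 50% at 20 µM in the single-dose screen, limit read from the data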;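 note: 0% = DMSO negative control and 100% = EDTA positive control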
CHT block – inhibitors of human choline transporter CHT. Q9GZV3. CHT-expressing cells, membrane potential dye, choline response; stronger effect = lower value. B-score at 10 µM. actives 0.86% (n = 310,000). AID 488975;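 active = B-score over 3 SD under the library average, and starting fluorescence ratio not unusually high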;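 note: choline stimulus applied at its EC90 after an EC20 pre-addition; B-score computed on integrated fluorescence ratio after choline addition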
TNAP inh hi DEA – inhibitors of human TNAP at high phosphate acceptor concentration. actives 0.03% (n = 200,000). purified TNAP, CDP-star luminescence, 1 M DEA. inhibition, % at 20 µM. AID 1135. P05186;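 active = over 50% inhibition of tissue-nonspecific alkaline phosphatase at 20 µM in the single-dose screen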;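 note: plate controls were DMSO wells for no effect and EDTA-quenched wells as full inhibition for full effect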
CHT activ conf – confirmation of human choline transporter (CHT) activators | shares compounds with CHT PAM | actives 91% (n = 2,500) | activation, % at 10 µM | CHT-expressing cells, membrane potential dye fluorescence (FDSS); % of choline EC20–EC90 response window; HEK293 expressing CHT LV-AA mutant; choline added at its EC20;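 active = primary screen active, with duplicate mean activation above negative control mean plus 3 SD, cut at about 11% in these data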
HEK293 MP dye – CHT activator counter-screen hit in parental HEK293 cells | shares compounds with CHT PAM | membrane potential dye fluorescence (FDSS); measured after EC20 choline addition | ratio readout change at 10 µM, hits read low | actives 62% (n = 2,500) | AID 623908;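 active = duplicate-averaged ratio beyond 3 SD from buffer wells, up or down, though filed actives are nearly all decreases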
Starred values were filed as active, the others as inactive; i = inactive; / = no result given. Hits are enriched below; roughly 1.4% of the tested compounds scored in any of these assays.

SMILES	TNAP act hiacc	ABCB6 inh 2	CHT PAM	TNAP inh no acc	CHT block	TNAP inh hi DEA	CHT activ conf	HEK293 MP dye
CCOc1ccc2[nH]c(C)c(CN3CCCCC3)c(=O)c2c1	1.1	95.0	7.58*	-14.3	i	-10.0	46.6*	-34.2*
O=C(c1ccsc1)N1CCCC(N2CCOCC2)C1 (configuration not stated)	/	94.0	i	/	i	/	/	/
CCC(C)(C)n1nnnc1C(c1ccccc1)N1CCc2ccccc2C1 (configuration not stated)	1	102.0	6.28*	-7.2	i	-3.3	32.0*	i
Cc1cccc(N/C(N)=N/c2nc(C(F)(F)F)cc(=O)[nH]2)c1C	1	96.0	i	2.0	i	0.3	/	/
COc1cnc(-c2ccccn2)nc1N(C)C	1	95.0	i	-30.0	i	-1.5	33.0*	-35.6*
CCOc1c(C)cnc2c1c(=O)n(Cc1ccc(Cl)cc1)c(=O)n2C	/	95.0	i	/	i	/	/	/
COc1ccc(NC(=O)CN(C)C(=O)c2cn(-c3ccccc3)nc2-c2cccnc2)cc1	/	105.0	i	/	i	/	/	/
CCOc1ccccc1C=NNC(=O)C1CC1	/	105.0	/	/	/	/	/	/
O=C(Nc1cccc(Cl)c1N1CCOCC1)c1cc([N+](=O)[O-])ccc1N1CCOCC1	/	97.0	i	/	i	/	12.6*	i
CCc1ccc(Nc2n[n+](-c3ccccc3)c(-c3ccc(OCc4ccccc4)cc3)s2)cc1	/	96.0	17.5*	/	i	/	1.5	i
Cc1nc(N2CCOCC2)c2c(C)c(C(=O)Nc3ccccc3C(F)(F)F)sc2n1	1	97.0	i	-6.7	i	-3.6	/	/
CN1CCN(CCCNC(=O)c2cn(C)c3ccc(S(=O)(=O)N(C)C)cc3c2=O)CC1	1.1	96.0	6.87*	15.1	i	-7.2	41.3*	-22.7*
COC1=C(Nc2ccc(C)cc2)C(=O)c2ccccc2C1=O	0.9	100.0	i	1.1	i	6.2	/	/
COc1cc2cc[n+](Cc3ccc([N+](=O)[O-])cc3)cc2cc1OC	/	104.0	7.11*	/	i	/	71.0*	-79.5*
FC(F)(F)c1nc(Oc2ccccc2)c2ccccc2n1	1	105.0	i	-1.1	i	2.3	/	/
CC1(C)CC(N2CCCC2)=CC(=[N+]2CCCCC2)C1	1	93.0	i	-6.1	i	-1.2	/	/
Cn1c(CSc2nc3ccccc3s2)n[nH]c1=S	1	93.0	i	-5.2	i	0.8	/	/
CNC(=O)/C(C#N)=C/c1c(N2CCN(C)CC2)nc2c(C)cccn2c1=O	/	88.0	i	/	i	/	57.9*	-56.1*
O=C(Nc1ccc(F)c(Cl)c1)c1cc(C2CCCCN2C(=O)c2cccs2)on1 (configuration not stated)	/	96.0	/	/	/	/	/	/
O=C1COc2ccc(C(=O)COC(=O)c3ccc([N+](=O)[O-])cc3Cl)cc2N1	/	101.0	/	/	/	/	/	/
Cc1ccc2cc(C)c(NCCO)nc2c1	1	87.0	8.1*	-10.2	i	-2.4	31.0*	-52.2*
CC(C)Cn1c(/C=C/c2ccccc2)nc2ccccc21	1	96.0	i	-10.5	i	-0.1	22.6*	i
CCOC(=O)/C(C#N)=C/c1c(N2CCN(CC)CC2)nc2c(C)cccn2c1=O	/	102.0	i	/	i	/	52.2*	-50.4*
CCC(C)(C)n1nnnc1C(c1cccc(C#N)c1)N1CCN(c2cccc(C)c2C)CC1 (configuration not stated)	1.1	97.0	i	-13.4	i	-5.1	25.6*	i
O=C(NN=C1CCCC1)c1ccccc1OCc1ccc(Cl)cc1	1	91.0	10.1*	-5.4	i	0.0	13.2*	i
SMILES	TNAP act hiacc	ABCB6 inh 2	CHT PAM	TNAP inh no acc	CHT block	TNAP inh hi DEA	CHT activ conf	HEK293 MP dye
CCN(CC)CCNc1nc2c(c(=O)[nH]c(=O)n2C)n1CC(O)COc1ccc(Cl)cc1Cl (configuration not stated)	1.1	99.0	9.49*	-3.3	i	-6.5	53.3*	-53.4*
COc1cc(-c2noc(C)c2/C=C/c2ccc(N)cc2)cc(OC)c1OC	/	98.0	10.1*	/	i	/	42.3*	i
COc1ccc(NC(=O)c2cc([N+](=O)[O-])ccc2N2CCN(C)CC2)cc1	1	102.0	8.39*	-6.7	i	-3.4	52.0*	-64.1*
CCCCn1c(Cn2nc(C(=O)O)c3ccccc3c2=O)nc2cc(S(N)(=O)=O)ccc21	/	88.0	i	/	i	/	/	/
COc1cc(-c2c(-c3cc(OC)c(OC)c(OC)c3)noc2C)ccc1F	/	/	i	/	i	/	/	/
CCCn1c(N2CCN(Cc3cccc(C)c3)CC2)nc2c1c(=O)[nH]c(=O)n2C	1	101.0	i	-14.5	i	-4.3	12.3*	-27.6*
COc1ccc(CNC(=S)Nc2ccc3nc(N4CCN(C)CC4)cc(C)c3c2)cc1	1.1	118.0	6.3*	-20.1	i	-5.6	32.3*	-37.5*
Cc1cc(N2CCOCC2)nc2ccc(NC(=S)NCCN(C)C)cc12	/	101.0	i	/	i	/	45.2*	-33.5*
COc1cc(S(=O)(=O)N(Cc2ccccc2)Cc2ccccn2)ccc1-n1cnnn1	1	100.0	i	-8.0	i	-1.9	/	/
N#C/C(=C\c1c(N2CCCCCC2)nc2ccccn2c1=O)C(=O)NC1CCS(=O)(=O)C1 (configuration not stated)	1	98.0	i	1.1	i	2.4	/	/
Cn1cc(C(=O)Nc2ccc(F)c(F)c2)cn1	1	100.0	i	-8.6	i	-2.8	/	/
COCCN1Cc2cccc(C(=O)NCC3CCN(CC(C)C)C3)c2C1=O (configuration not stated)	1	101.0	i	-14.3	i	-3.5	/	/
CSc1ccc(S(=O)(=O)N2CCC(C(=O)NCC3CCCO3)CC2)cc1 (configuration not stated)	/	97.0	i	/	i	/	/	/
O=C(CN1C(=O)CSc2ccc(S(=O)(=O)N3CCCCC3)cc21)NCc1ccccc1Cl	/	94.0	i	/	i	/	/	/
Cc1ccc2nc(C)cc(Nc3ccc4c(c3)OCCO4)c2c1	1	95.0	i	-8.7	i	-2.2	21.2*	-44.3*

High-throughput results (PubChem)
